Experimental data from ChEMBL document CHEMBL1122647 (J Med Chem, 1984).

Tests used:
L1210 = test: Compound was evaluated for its cytotoxicity against the L1210 murine leukemia cell culture; assay type: functional; conditions: Mus musculus, read-out: ID50 (the source's name)
Mus musculus [1] = test: In vivo antitumor activity was evaluated against L1210 leukemia implanted mice by measuring percent increase in life span after intraperitoneal administration of compound at 12 mg/kg; assay type: functional
Outline: (§1)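 Male B6D2F1J mice, five per group, were implanted ip with 10^5 L1210 cells on day 0. Treatment began on day 1. Drug was given ip in sterile water, twice daily on days 1-4 and 7-10, and as a single double-dose injection on days 5 and 6. Survival was recorded in days (range, and median treated/control), with % ILS derived from it. Body-weight change at 7 days was also recorded.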

Mus musculus [2] = test: In vivo antitumor activity was evaluated against L1210 leukemia implanted mice by measuring percent increase in life span after intraperitoneal administration of compound at 16 mg/kg; assay type: functional; outline: as §1
Mus musculus [3] = test: In vivo antitumor activity was evaluated against L1210 leukemia implanted mice by measuring percent increase in life span after intraperitoneal administration of compound at 8 mg/kg; assay type: functional; outline: as §1
Mus musculus [4] = test: In vivo antitumor activity was evaluated against L1210 leukemia implanted mice by measuring 7-day weight change after intraperitoneal administration of compound at 12 mg/kg; assay type: functional
Outline: (§2)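 Groups of five male B6D2F1J mice were inoculated ip with 10^5 L1210 cells on day 0. Starting day 1, drug in sterile water was given ip bid on days 1-4 and 7-10, with a single double-dose injection on days 5 and 6. Percent body-weight change was recorded at day 7, along with survival range, median T/C and ILS.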

Mus musculus [5] = test: In vivo antitumor activity was evaluated against L1210 leukemia implanted mice by measuring T/C median after intraperitoneal administration of compound at 16 mg/kg; T/C median=15/8; assay type: functional; outline: as §1
Mus musculus [6] = test: In vivo antitumor activity was evaluated against L1210 leukemia implanted mice by measuring T/C median after intraperitoneal administration of compound at 8 mg/kg; T/C median=13/8; assay type: functional; outline: as §1
Mus musculus [7] = test: In vivo antitumor activity was evaluated against L1210 leukemia implanted mice by measuring number of survival days after intraperitoneal administration of compound at 16 mg/kg; at a range of 15-17; assay type: functional; outline: as §1
Mus musculus [8] = test: In vivo antitumor activity was evaluated against L1210 leukemia implanted mice by measuring number of survival days after intraperitoneal administration of compound at 8 mg/kg; at a range of 12-15; assay type: functional; outline: as §1
Mus musculus [9] = test: In vivo antitumor activity was evaluated against L1210 leukemia implanted mice by measuring T/C median after intraperitoneal administration of compound at 12 mg/kg; T/C median=13/8; assay type: functional; outline: as §1
Mus musculus [10] = test: In vivo antitumor activity was evaluated against L1210 leukemia implanted mice by measuring 7-day weight change after intraperitoneal administration of compound at 8 mg/kg; assay type: functional; outline: as §2
Mus musculus [11] = test: In vivo antitumor activity was evaluated against L1210 leukemia implanted mice by measuring 7-day weight change after intraperitoneal administration of compound at 16 mg/kg; assay type: functional; outline: as §2
[12] = target: T1, Dihydrofolate reductase (Mus musculus) (UniProt P00375)
T1 sequence (whole entry): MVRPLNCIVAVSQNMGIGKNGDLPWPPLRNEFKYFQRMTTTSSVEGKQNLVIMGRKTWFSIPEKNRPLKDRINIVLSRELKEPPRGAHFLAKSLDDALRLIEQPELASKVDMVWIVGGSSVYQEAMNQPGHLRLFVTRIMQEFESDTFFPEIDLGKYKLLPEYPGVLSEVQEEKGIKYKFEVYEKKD

Mus musculus [13] = test: In vivo antitumor activity was evaluated against L1210 leukemia implanted mice by measuring number of survival days after intraperitoneal administration of compound at 12 mg/kg; at a range of 13-15
Mus musculus [14] = test: In vivo antitumor activity was evaluated against L1210 leukemia implanted mice by measuring percent increase in life span after intraperitoneal administration of compound at 32 mg/kg; assay type: functional; outline: as §1
Mus musculus [15] = test: In vivo antitumor activity was evaluated against L1210 leukemia implanted mice by measuring number of survival days after intraperitoneal administration of compound at 32 mg/kg; at a range of 12-16; assay type: functional; outline: as §1
Mus musculus [16] = test: In vivo antitumor activity was evaluated against L1210 leukemia implanted mice by measuring T/C median after intraperitoneal administration of compound at 16 mg/kg; T/C median=12/9; assay type: functional; outline: as §1
Mus musculus [17] = test: In vivo antitumor activity was evaluated against L1210 leukemia implanted mice by measuring number of survival days after intraperitoneal administration of compound at 16 mg/kg; at a range of 11-14; assay type: functional; outline: as §1
Mus musculus [18] = test: In vivo antitumor activity was evaluated against L1210 leukemia implanted mice by measuring 7-day weight change after intraperitoneal administration of compound at 32 mg/kg; assay type: functional; outline: as §2
Mus musculus [19] = test: In vivo antitumor activity was evaluated against L1210 leukemia implanted mice by measuring T/C median after intraperitoneal administration of compound at 32 mg/kg; T/C median=13/9; assay type: functional; outline: as §1
Mus musculus [20] = test: In vivo antitumor activity was evaluated against L1210 leukemia implanted mice by measuring percent increase in life span after intraperitoneal administration of compound at 1 mg/kg; assay type: functional; outline: as §1
Mus musculus [21] = test: In vivo antitumor activity was evaluated against L1210 leukemia implanted mice by measuring percent increase in life span after intraperitoneal administration of compound at 0.5 mg/kg; assay type: functional; outline: as §1
Mus musculus [22] = test: In vivo antitumor activity was evaluated against L1210 leukemia implanted mice by measuring percent increase in life span after intraperitoneal administration of compound at 0.75 mg/kg; assay type: functional; outline: as §1
Mus musculus [23] = test: In vivo antitumor activity was evaluated against L1210 leukemia implanted mice by measuring T/C median after intraperitoneal administration of compound at 1 mg/kg; T/C median=21/9; assay type: functional; outline: as §1
Mus musculus [24] = test: In vivo antitumor activity was evaluated against L1210 leukemia implanted mice by measuring number of survival days after intraperitoneal administration of compound at 1 mg/kg; at a range of 3-22; assay type: functional; outline: as §1
Mus musculus [25] = test: In vivo antitumor activity was evaluated against L1210 leukemia implanted mice by measuring T/C median after intraperitoneal administration of compound at 0.5 mg/kg; T/C median=16/9; assay type: functional; outline: as §1
Mus musculus [26] = test: In vivo antitumor activity was evaluated against L1210 leukemia implanted mice by measuring 7-day weight change after intraperitoneal administration of compound at 0.5 mg/kg; assay type: functional; outline: as §2
Mus musculus [27] = test: In vivo antitumor activity was evaluated against L1210 leukemia implanted mice by measuring 7-day weight change after intraperitoneal administration of compound at 0.75 mg/kg; assay type: functional; outline: as §2
Mus musculus [28] = test: In vivo antitumor activity was evaluated against L1210 leukemia implanted mice by measuring number of survival days after intraperitoneal administration of compound at 0.5 mg/kg; at a range of 15-18; assay type: functional; outline: as §1
Mus musculus [29] = test: In vivo antitumor activity was evaluated against L1210 leukemia implanted mice by measuring number of survival days after intraperitoneal administration of compound at 0.75 mg/kg; at a range of 16-21; assay type: functional; outline: as §1
Mus musculus [30] = test: In vivo antitumor activity was evaluated against L1210 leukemia implanted mice by measuring 7-day weight change after intraperitoneal administration of compound at 1 mg/kg; assay type: functional; outline: as §2
Mus musculus [31] = test: In vivo antitumor activity was evaluated against L1210 leukemia implanted mice by measuring T/C median after intraperitoneal administration of compound at 0.75 mg/kg; T/C median=18/9; assay type: functional; outline: as §1

## Nc1nc(N)c2nc(CNc3ccc(C(=O)NC(CS(=O)(=O)O)C(=O)O)cc3)cnc2n1 (configuration not stated)
L1210
  IC50: 44 nM
Mus musculus [1]
  Activity: 62%
Mus musculus [2]
  Activity: 88%
Mus musculus [3]
  Activity: 62%
Mus musculus [4]
  Activity: 2%
Mus musculus [5]
  Survival days: 15
Mus musculus [6]
  Survival days: 13
Mus musculus [7]
  Survival days: 17
Mus musculus [8]
  Survival days: 12
Mus musculus [9]
  Survival days: 13
Mus musculus [10]
  Weight change: 2%
Mus musculus [11]
  Weight change: 0%
[12]
  ID50: 65 nM
Mus musculus [13]
  Survival days: 13

## CN(Cc1cnc2nc(N)nc(N)c2n1)c1ccc(C(=O)NC(CS(=O)(=O)O)C(=O)O)cc1 (configuration not stated)
L1210
  IC50: 340 nM
Mus musculus [2]
  Activity: 33%
Mus musculus [14]
  Activity: 44%
Mus musculus [15]
  Survival days: 12
Mus musculus [16]
  Survival days: 12
Mus musculus [17]
  Survival days: 11
Mus musculus [18]
  Activity: -1%
Mus musculus [11]
  Weight change: 2%
Mus musculus [19]
  Survival days: 13
[12]
  ID50: 45 nM

## CN(Cc1cnc2nc(N)nc(N)c2n1)c1ccc(C(=O)N[C@@H](CCC(=O)O)C(=O)O)cc1 [METHOTREXATE]
L1210
  IC50: 12 nM
Mus musculus [20]
  Activity: 133%
Mus musculus [21]
  Activity: 78%
Mus musculus [22]
  Activity: 100%
Mus musculus [23]
  Survival days: 21
Mus musculus [24]
  Survival days: 3
Mus musculus [25]
  Survival days: 16
Mus musculus [26]
  Weight change: -1%
Mus musculus [27]
  Weight change: -5%
Mus musculus [28]
  Survival days: 15
Mus musculus [29]
  Survival days: 16
Mus musculus [30]
  Weight change: -8%
Mus musculus [31]
  Survival days: 18
